Laboratory results taken from ChEMBL document CHEMBL2375313, “Synthesis, in vitro antitumor evaluation and DNA-binding study of novel tetrahydroquinolines and some derived tricyclic and tetracyclic ring systems” (Eur J Med Chem, 2013).

What was measured:
Assay type in all cases: functional
[1] = tested on: MDA-MB-468; test: Cytotoxicity against human MDA-MB-468 cells assessed as growth inhibition at 10 uM after 48 hrs by sulphorhodamine B assay; conditions: MDA-MB-468, 48 h, read-out: GI
Summary of the method: (§1)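 NCI-60 one-dose screen per the NCI Drug Evaluation Branch protocol. Cells given a single 10 µM concentration with 48 h continuous exposure. Growth estimated by sulphorhodamine B protein assay. Result expressed as percentage growth inhibition relative to untreated growth.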

[2] = tested on: HT-29; test: Cytotoxicity against human HT-29 cells assessed as growth inhibition at 10 uM after 48 hrs by sulphorhodamine B assay; conditions: HT-29, 48 h, read-out: GI; summary of the method: as §1
[3] = tested on: K562; test: Cytotoxicity against human K562 cells assessed as growth inhibition at 10 uM after 48 hrs by sulphorhodamine B assay; conditions: K562, 48 h, read-out: GI; summary of the method: as §1
[4] = tested on: SK-MEL-2; test: Cytotoxicity against human SK-MEL-2 cells assessed as growth inhibition at 10 uM after 48 hrs by sulphorhodamine B assay; conditions: SK-MEL-2, 48 h, read-out: GI; summary of the method: as §1
[5] = tested on: SNB-19; test: Cytotoxicity against human SNB19 cells assessed as growth inhibition at 10 uM after 48 hrs by sulphorhodamine B assay; conditions: SNB-19, 48 h, read-out: GI; summary of the method: as §1
[6] = tested on: CAKI-1; test: Cytotoxicity against human Caki1 cells assessed as growth inhibition at 10 uM after 48 hrs by sulphorhodamine B assay; conditions: CAKI-1, 48 h, read-out: GI; summary of the method: as §1
[7] = tested on: CCRF-CEM; test: Cytotoxicity against human CCRF-CEM cells assessed as growth inhibition at 10 uM after 48 hrs by sulphorhodamine B assay; conditions: read-out: GI; summary of the method: as §1
[8] = tested on: SK-OV-3; test: Cytotoxicity against human SKOV3 cells assessed as growth inhibition at 10 uM after 48 hrs by sulphorhodamine B assay; conditions: SK-OV-3, 48 h, read-out: GI; summary of the method: as §1
[9] = tested on: HOP-92; test: Cytotoxicity against human HOP92 cells assessed as growth inhibition at 10 uM after 48 hrs by sulphorhodamine B assay; conditions: HOP-92, 48 h, read-out: GI; summary of the method: as §1
[10] = tested on: UO-31; test: Cytotoxicity against human UO31 cells assessed as growth inhibition at 10 uM after 48 hrs by sulphorhodamine B assay; conditions: UO-31, 48 h, read-out: GI; summary of the method: as §1
[11] = tested on: DU-145; test: Cytotoxicity against human DU145 cells assessed as growth inhibition at 10 uM after 48 hrs by sulphorhodamine B assay; conditions: DU-145, 48 h, read-out: GI; summary of the method: as §1
[12] = tested on: T47D; test: Cytotoxicity against human T47D cells assessed as growth inhibition at 10 uM after 48 hrs by sulphorhodamine B assay; conditions: read-out: GI; summary of the method: as §1
[13] = tested on: Hs-578T; test: Cytotoxicity against human Hs578T cells assessed as growth inhibition at 10 uM after 48 hrs by sulphorhodamine B assay; conditions: read-out: GI; summary of the method: as §1
[14] = tested on: IGROV-1; test: Cytotoxicity against human IGROV1 cells assessed as growth inhibition at 10 uM after 48 hrs by sulphorhodamine B assay; conditions: IGROV-1, 48 h, read-out: GI; summary of the method: as §1
[15] = tested on: MOLT-4; test: Cytotoxicity against human MOLT4 cells assessed as growth inhibition at 10 uM after 48 hrs by sulphorhodamine B assay; conditions: MOLT-4, 48 h, read-out: GI; summary of the method: as §1
[16] = tested on: SF-268; test: Cytotoxicity against human SF268 cells assessed as growth inhibition at 10 uM after 48 hrs by sulphorhodamine B assay; conditions: SF-268, 48 h, read-out: GI; summary of the method: as §1
[17] = tested on: A498; test: Cytotoxicity against human A498 cells assessed as growth inhibition at 10 uM after 48 hrs by sulphorhodamine B assay; conditions: A498, 48 h, read-out: GI; summary of the method: as §1
[18] = tested on: NCI-H522; test: Cytotoxicity against human NCI-H522 cells assessed as growth inhibition at 10 uM after 48 hrs by sulphorhodamine B assay; conditions: NCI-H522, 48 h, read-out: GI; summary of the method: as §1
[19] = tested on: PC-3; test: Cytotoxicity against human PC3 cells assessed as growth inhibition at 10 uM after 48 hrs by sulphorhodamine B assay; conditions: PC-3, 48 h, read-out: GI; summary of the method: as §1
[20] = tested on: RXF 393; test: Cytotoxicity against human RXF393 cells assessed as growth inhibition at 10 uM after 48 hrs by sulphorhodamine B assay; conditions: RXF 393, 48 h, read-out: GI; summary of the method: as §1
[21] = tested on: NCI/ADR-RES; test: Cytotoxicity against human NCI/ADR-RES cells assessed as growth inhibition at 10 uM after 48 hrs by sulphorhodamine B assay; conditions: read-out: GI; summary of the method: as §1
[22] = tested on: U-251; test: Cytotoxicity against human U251 cells assessed as growth inhibition at 10 uM after 48 hrs by sulphorhodamine B assay; conditions: U-251, 48 h, read-out: GI; summary of the method: as §1
[23] = tested on: SF-295; test: Cytotoxicity against human SF295 cells assessed as growth inhibition at 10 uM after 48 hrs by sulphorhodamine B assay; conditions: SF-295, 48 h, read-out: GI; summary of the method: as §1
[24] = tested on: A549; test: Cytotoxicity against human A549 cells assessed as growth inhibition at 10 uM after 48 hrs by sulphorhodamine B assay; conditions: A549, 48 h, read-out: GI; summary of the method: as §1
[25] = tested on: ACHN; test: Cytotoxicity against human ACHN cells assessed as growth inhibition at 10 uM after 48 hrs by sulphorhodamine B assay; conditions: read-out: GI; summary of the method: as §1
[26] = tested on: OVCAR-4; test: Cytotoxicity against human OVCAR4 cells assessed as growth inhibition at 10 uM after 48 hrs by sulphorhodamine B assay; conditions: OVCAR-4, 48 h, read-out: GI; summary of the method: as §1
[27] = tested on: RPMI-8226; test: Cytotoxicity against human RPMI8226 cells assessed as growth inhibition at 10 uM after 48 hrs by sulphorhodamine B assay; conditions: RPMI-8226, 48 h, read-out: GI; summary of the method: as §1
[28] = tested on: M14; test: Cytotoxicity against human M14 cells assessed as growth inhibition at 10 uM after 48 hrs by sulphorhodamine B assay; conditions: M14, 48 h, read-out: GI; summary of the method: as §1
[29] = tested on: SR; test: Cytotoxicity against human SR cells assessed as growth inhibition at 10 uM after 48 hrs by sulphorhodamine B assay; conditions: read-out: GI; summary of the method: as §1
[30] = tested on: HCT-116; test: Cytotoxicity against human HCT116 cells assessed as growth inhibition at 10 uM after 48 hrs by sulphorhodamine B assay; conditions: HCT-116, 48 h, read-out: GI; summary of the method: as §1
[31] = tested on: SNB-75; test: Cytotoxicity against human SNB75 cells assessed as growth inhibition at 10 uM after 48 hrs by sulphorhodamine B assay; conditions: SNB-75, 48 h, read-out: GI; summary of the method: as §1
[32] = tested on: OVCAR-5; test: Cytotoxicity against human OVCAR5 cells assessed as growth inhibition at 10 uM after 48 hrs by sulphorhodamine B assay; conditions: OVCAR-5, 48 h, read-out: GI; summary of the method: as §1
[33] = tested on: SK-MEL-5; test: Cytotoxicity against human SK-MEL-5 cells assessed as growth inhibition at 10 uM after 48 hrs by sulphorhodamine B assay; conditions: SK-MEL-5, 48 h, read-out: GI; summary of the method: as §1
[34] = Cytotoxicity against human EKVX cells assessed as growth inhibition at 10 uM after 48 hrs by sulphorhodamine B assay; conditions: read-out: GI; summary of the method: as §1
[35] = tested on: MDA-MB-435; test: Cytotoxicity against human MDA-MB-435 cells assessed as growth inhibition at 10 uM after 48 hrs by sulphorhodamine B assay; conditions: MDA-MB-435, 48 h, read-out: GI; summary of the method: as §1
[36] = tested on: HCT-15; test: Cytotoxicity against human HCT15 cells assessed as growth inhibition at 10 uM after 48 hrs by sulphorhodamine B assay; conditions: HCT-15, 48 h, read-out: GI; summary of the method: as §1
[37] = tested on: MCF7; test: Cytotoxicity against human MCF7 cells assessed as growth inhibition at 10 uM after 48 hrs by sulphorhodamine B assay; conditions: MCF7, 48 h, read-out: GI; summary of the method: as §1
[38] = tested on: NCI-H23; test: Cytotoxicity against human NCI-H23 cells assessed as growth inhibition at 10 uM after 48 hrs by sulphorhodamine B assay; conditions: NCI-H23, 48 h, read-out: GI; summary of the method: as §1
[39] = tested on: LOX IMVI; test: Cytotoxicity against human LOXIMVI cells assessed as growth inhibition at 10 uM after 48 hrs by sulphorhodamine B assay; conditions: read-out: GI; summary of the method: as §1
[40] = tested on: UACC-62; test: Cytotoxicity against human UACC62 cells assessed as growth inhibition at 10 uM after 48 hrs by sulphorhodamine B assay; conditions: UACC-62, 48 h, read-out: GI; summary of the method: as §1
[41] = tested on: HL-60(TB); test: Cytotoxicity against human HL-60(TB) cells assessed as growth inhibition at 10 uM after 48 hrs by sulphorhodamine B assay; conditions: HL-60, 48 h, read-out: GI
Summary of the method: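 NCI-60 one-dose primary screen run to the Drug Evaluation Branch protocol. Cells are exposed to a single 10 µM concentration for 48 h continuously, and growth is read by SRB protein assay. Data are reported as percent growth of treated cells, expressed as % growth inhibition.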

Work on `COc1ccc(-c2c(C#N)c(N)nc3c2CCCC3C)cc1` (stereo unspecified) yielded an inhibition of growth at 10 µM [1] of 15.2%, an inhibition of growth at 10 µM [2] of less than 10% and an inhibition of growth at 10 µM [3] of 28.4%. For the same compound, the inhibition of growth at 10 µM [4] was less than 10%, the inhibition of growth at 10 µM [5] was 11% and the inhibition of growth at 10 µM [6] was less than 10%. It also gave an inhibition of growth at 10 µM [7] of 16.3%, an inhibition of growth at 10 µM [8] of less than 10% and an inhibition of growth at 10 µM [9] of 20%. The inhibition of growth at 10 µM [10] was less than 10%, the inhibition of growth at 10 µM [11] was less than 10% and the inhibition of growth at 10 µM [12] was 41%. It also gave an inhibition of growth at 10 µM [13] of less than 10%, an inhibition of growth at 10 µM [14] of less than 10% and an inhibition of growth at 10 µM [15] of 21.3%. The inhibition of growth at 10 µM [16] was less than 10%, the inhibition of growth at 10 µM [17] was less than 10% and the inhibition of growth at 10 µM [18] was 14.6%. The inhibition of growth at 10 µM [19] was 16.2%, the inhibition of growth at 10 µM [20] was 11.1% and the inhibition of growth at 10 µM [21] was 24.1%. For the same compound, the inhibition of growth at 10 µM [22] was 20%, the inhibition of growth at 10 µM [23] was less than 10% and the inhibition of growth at 10 µM [24] was 15.7%. It also gave an inhibition of growth at 10 µM [25] of less than 10%, an inhibition of growth at 10 µM [26] of 17.2% and an inhibition of growth at 10 µM [27] of 34.1%. The inhibition of growth at 10 µM [28] was less than 10%, the inhibition of growth at 10 µM [29] was 36.6% and the inhibition of growth at 10 µM [30] was 15.7%. It also gave an inhibition of growth at 10 µM [31] of 25.3%, an inhibition of growth at 10 µM [32] of less than 10% and an inhibition of growth at 10 µM [33] of 14.5%. For the same compound, the inhibition of growth at 10 µM [34] was less than 10%, the inhibition of growth at 10 µM [35] was less than 10% and the inhibition of growth at 10 µM [36] was 25.3%. The inhibition of growth at 10 µM [37] was 10%, the inhibition of growth at 10 µM [38] was 11% and the inhibition of growth at 10 µM [39] was 12.3%. For the same compound, the inhibition of growth at 10 µM [40] was 20% and the inhibition of growth at 10 µM [41] was 11.7%.
